Sampled rows, rich in hits. Any-hit rate of the full collection: about 2.6%.
rCAG binder: r(CAG) repeat RNA binding | actives 1.3% (n = 370,000) | TO-PRO-1 dye displacement fluorescence | inhibition, % at 3 µM;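 active means inhibition above the plate cutoff, the mean of all test compounds on that plate plus 3 SD, cut at about 35% in these data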;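 further: 0% = DMSO alone and 100% = 100 µM mitoxantrone as full dye displacement; higher means more dye released from RNA so lower well fluorescence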
NadD inh: NadD (S. aureus) enzyme inhibition. inhibition, % at 20 µM. AID 602399. purified NadD enzyme, colorimetric absorbance read-out. actives 0.78% (n = 360,000); in the data active means inhibition above about 26%
core dimer inh: HCV core protein dimerization inhibition; TR-FRET GST/Flag-core106 dimerization, 1536-well; inhibition, % at 5 µM; actives 0.33% (n = 300,000);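 active means inhibition above the mean of all tested compounds plus 3 SD, set per screening campaign, cut at about 45% in these data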
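test system = GST/Flag-tagged HCV core106 proteins | probe or stimulus = Eu donor and XL665 acceptor anti-tag antibodies | times = compound-protein-antibody incubation 4 h at 22.5 °C | signal = TR-FRET, excitation 340 nm, emission 617 and 671 nm | measure = percent inhibition of core106 dimerization signal | controls = wells lacking GST-core106 and wells with excess unlabelled core106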
ABHD5-PLIN5 inh: inhibitors of human ABHD5-perilipin-5 interaction; Split G. princeps luciferase complementation, luminescence, 4 h; inhibition, % at 4 µM; actives 0.78% (n = 360,000);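 active means inhibition above the mean inhibition across every tested compound plus 3 SD, cut at about 22% in these data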;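 further: 0% = DMSO only wells and the 100% control is not disclosed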
Target sequence (Q00G26 whole entry, looked up): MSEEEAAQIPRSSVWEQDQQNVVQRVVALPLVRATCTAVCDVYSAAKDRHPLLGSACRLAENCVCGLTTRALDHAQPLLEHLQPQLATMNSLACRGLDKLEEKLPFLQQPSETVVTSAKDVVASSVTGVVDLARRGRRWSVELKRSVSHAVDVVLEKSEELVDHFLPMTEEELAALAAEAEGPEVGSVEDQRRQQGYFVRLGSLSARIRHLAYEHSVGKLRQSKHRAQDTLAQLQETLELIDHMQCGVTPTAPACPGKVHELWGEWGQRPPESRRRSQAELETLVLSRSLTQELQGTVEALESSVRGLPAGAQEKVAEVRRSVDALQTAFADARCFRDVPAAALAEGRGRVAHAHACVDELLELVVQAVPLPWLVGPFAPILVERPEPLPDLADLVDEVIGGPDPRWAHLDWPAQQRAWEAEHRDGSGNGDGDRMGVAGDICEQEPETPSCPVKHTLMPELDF
Target sequence (Q8WTS1 whole entry, looked up): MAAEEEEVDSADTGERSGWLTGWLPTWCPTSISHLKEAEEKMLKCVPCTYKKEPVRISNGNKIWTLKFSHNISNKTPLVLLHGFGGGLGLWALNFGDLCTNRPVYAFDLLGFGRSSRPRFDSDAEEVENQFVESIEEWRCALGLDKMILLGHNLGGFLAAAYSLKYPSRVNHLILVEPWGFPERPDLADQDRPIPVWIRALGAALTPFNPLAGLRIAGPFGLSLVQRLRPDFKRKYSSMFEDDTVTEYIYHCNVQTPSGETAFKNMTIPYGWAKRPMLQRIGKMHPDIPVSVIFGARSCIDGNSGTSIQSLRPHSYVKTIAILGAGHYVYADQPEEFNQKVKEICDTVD
rCAG bind conf: r(CAG) RNA repeat binding, confirmation. shares compounds with rCAG binder. TO-PRO-1 dye displacement fluorescence. inhibition, % at 3 µM. actives 70% (n = 4,300). AID 652065;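 active means inhibition above a per-plate cutoff, the mean inhibition of sample wells plus 3 SD, cut at about 35% in these data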;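 further: loss of TO-PRO-1 fluorescence as compound displaces dye from 1x1 AA loop RNA; 0% = DMSO only wells and 100% = 100 µM mitoxantrone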
dCAG dye counter: counter-screen for rCAG RNA binders: DNA CAG dye complex inhibitors. shares compounds with rCAG binder. d(CAG) DNA oligo TO-PRO-1 dye displacement, fluorescence. inhibition, % at 3 µM. actives 94% (n = 4,300);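 active means inhibition above its plate's cutoff, the mean test-well inhibition plus 3 SD, cut at about 4.8% in these data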;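 further: 0% = DNA dye mix with DMSO and 100% = 100 µM mitoxantrone; hits displace the dye from DNA and so lower well fluorescence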
* = called active by the depositor.

What do the screens show for `CCOc1ccc(Nc2ccc(N)c(S(=O)(=O)O)c2)cc1`?
rCAG binder: 55*; NadD inh: 10; ABHD5-PLIN5 inh: 3; rCAG bind conf: 52*; dCAG dye counter: 18*

How did Cc1cc(NS(=O)(=O)c2ccc(NC(=O)COc3ccc(Cl)cc3Cl)cc2)no1 do in these assays?
rCAG binder: 55*; NadD inh: -1; core dimer inh: 22; ABHD5-PLIN5 inh: -2; rCAG bind conf: 42*; dCAG dye counter: 12*

How did COc1ccc2[nH]c3c4c(ccc3c2c1)C(=O)C=CC4=O do in these assays?
rCAG binder: 44*; NadD inh: 7; ABHD5-PLIN5 inh: 13; rCAG bind conf: 19; dCAG dye counter: 15*

What do the screens show for `CCc1nc2ccc(C(=O)N(C)CCCN(C)C)cn2c1N(C)Cc1cc2ccccc2s1`?
rCAG binder: -1; NadD inh: -7; ABHD5-PLIN5 inh: 3

How did Cc1ccc(S(=O)(=O)N2[C@@H](c3ccc(Br)cc3)C(C(=O)O)=CC[C@H]2c2ccc(Cl)cc2)cc1 do in these assays?
rCAG binder: 83*; NadD inh: 3; ABHD5-PLIN5 inh: 1; rCAG bind conf: 82*; dCAG dye counter: 53*

What do the screens show for `O=C1NC[C@H](CCCCN2CCN(Cc3ccccc3)C(=O)C2=O)N(CCc2ccc(O)cc2)C1=O`?
rCAG binder: 5; NadD inh: 3; ABHD5-PLIN5 inh: 3

How did COC(=O)[C@@H](N[C@H](/C=C/c1ccccc1)[C@@H](O)Cc1ccccc1)C(C)C do in these assays?
rCAG binder: 2

Results for O=C1/C(=C/c2cccc(F)c2)SC(=S)N1NS(=O)(=O)c1ccccc1 ?
rCAG binder: 62*; NadD inh: -1; core dimer inh: 3; ABHD5-PLIN5 inh: -22; rCAG bind conf: 65*; dCAG dye counter: 17*

Results for COC(=O)C(C(=O)OC)[C@H]1C=C[C@@H](C(=O)NS(=O)(=O)c2ccc(C)cc2)N(C(C)=O)C1 ?
rCAG binder: 10

How did CCCS(=O)(=O)NC(=O)C1(C)CCCN(C(=O)c2ccc(F)c(Cl)c2)C1 (configuration not stated) do in these assays?
rCAG binder: 5; NadD inh: -2; ABHD5-PLIN5 inh: 6

What do the screens show for `Nc1c(N)c2ccccc2oc1=O`?
rCAG binder: 9; NadD inh: 1; core dimer inh: -2; ABHD5-PLIN5 inh: -2

What do the screens show for `N#C/C(=C\c1ccc(-c2nc3ccccc3s2)o1)C(N)=O`?
rCAG binder: 5; NadD inh: 6; core dimer inh: -10; ABHD5-PLIN5 inh: 2

How did COc1ccc(CNC(=O)c2c(N)[nH]c(C(=O)c3ccccc3)c2-c2ccc3ccccc3c2)cc1OC do in these assays?
rCAG binder: 8

Results for COc1ccccc1-c1cc(C(F)(F)F)c(C#N)c(=O)[nH]1 ?
rCAG binder: 9; NadD inh: -3; core dimer inh: 3; ABHD5-PLIN5 inh: -5

What do the screens show for `Cc1cc(C)c(NC(=O)CSc2nc3ccc(N4C(=O)c5ccccc5C4=O)cc3s2)c(C)c1`?
rCAG binder: 0; NadD inh: -3; core dimer inh: 8; ABHD5-PLIN5 inh: -3

Results for CC(C)(C)c1ccc(OCC(=O)Nc2ccc(C(=O)Nc3ccccc3C(=O)O)cc2)cc1 ?
rCAG binder: 43*; NadD inh: 28; core dimer inh: 9; ABHD5-PLIN5 inh: -4; rCAG bind conf: 88*; dCAG dye counter: 67*

Results for COc1cccc(OCC(C)CN2CCC(C(O)(c3ccccc3)c3ccccc3)CC2)c1 (configuration not stated) ?
rCAG binder: 13

What do the screens show for `CC(C)NC(=O)C1(C)CCN1CCC(=O)c1ccccc1` (configuration not stated)?
rCAG binder: -2; NadD inh: -3; ABHD5-PLIN5 inh: -2

What do the screens show for `COc1cccc([C@@H]2CC=C(C(=O)O)[C@H](c3ccc(F)cc3)N2S(=O)(=O)c2ccc(C)cc2)c1`?
rCAG binder: 45*; NadD inh: -1; core dimer inh: 9; ABHD5-PLIN5 inh: -2; rCAG bind conf: 37*; dCAG dye counter: 9.3*

Results for O=C(O)/C(=C\c1cccc(O)c1)c1ccc(S(=O)(=O)N2CCCC2)s1 ?
rCAG binder: 9; NadD inh: 3; ABHD5-PLIN5 inh: -4

Results for C/C=C\C(=O)Nc1cccc(C2=NOC3(C2)C[C@@H](C(N)=O)N(C(=O)CC(c2ccccc2)c2ccccc2)C3)c1 (some centres not stated) ?
rCAG binder: 5; NadD inh: 10; core dimer inh: 16; ABHD5-PLIN5 inh: 4

How did CCOC(=O)C(Cc1ccc(NC(=O)/C(=C/c2ccc(OC(C)=O)cc2)NC(C)=O)cc1)N1C(=O)c2ccccc2C1=O (configuration not stated) do in these assays?
rCAG binder: -1; NadD inh: -11; core dimer inh: 5; ABHD5-PLIN5 inh: -1

How did CCN(C)C(=O)Oc1cccc([C@H](C)N(C)C)c1 do in these assays?
rCAG binder: 2

Results for O=C(NN=Cc1cc(Br)c(O)c(Br)c1)c1ccccc1NS(=O)(=O)c1cccs1 ?
rCAG binder: 40*; NadD inh: -1; ABHD5-PLIN5 inh: 5; rCAG bind conf: 35*; dCAG dye counter: 10*

Results for O=C(O)c1ccc(NC(=S)NC(=O)c2cccc(COc3ccccc3)c2)cc1 ?
rCAG binder: 48*; NadD inh: 7; core dimer inh: 14; ABHD5-PLIN5 inh: -6; rCAG bind conf: 49*; dCAG dye counter: 16*

What do the screens show for `COc1ccc(CNC(=O)[C@H](C)NC(=O)C2CCN(C(=O)[C@@H](N)Cc3ccccc3)CC2)cc1`?
rCAG binder: -3; NadD inh: 2; core dimer inh: -1; ABHD5-PLIN5 inh: 5

What do the screens show for `O=[N+]([O-])c1cc(Br)c(O)c(/C=N/Nc2nnnn2-c2cccc3ccccc23)c1`?
rCAG binder: 92*; NadD inh: 15; core dimer inh: 7; ABHD5-PLIN5 inh: 4; rCAG bind conf: 89*; dCAG dye counter: 63*

Results for CCc1ccc(NC(=S)N(Cc2cccc(Br)c2)CC2CCC(C(=O)O)CC2)cc1 (configuration not stated) ?
rCAG binder: 42*; NadD inh: 15; core dimer inh: 4; ABHD5-PLIN5 inh: 6; rCAG bind conf: 53*; dCAG dye counter: 18*

How did COc1cc(NS(=O)(=O)c2ccc(N/C=C\C(=O)c3ccc(OC)c(OC)c3)cc2)nc(OC)n1 do in these assays?
rCAG binder: 35*; NadD inh: 10; core dimer inh: 10; ABHD5-PLIN5 inh: 3; rCAG bind conf: 46*; dCAG dye counter: 14*

Results for O=C(c1cccc(S(=O)(=O)Nc2ccccc2Cl)c1)N1CCN(c2ccccc2O)CC1 ?
rCAG binder: 41*; NadD inh: 3; ABHD5-PLIN5 inh: -13; rCAG bind conf: 31; dCAG dye counter: 9.3*

How did CN(Cc1ccco1)S(=O)(=O)c1nnc(NC(=O)c2ccc(F)cc2)s1 do in these assays?
rCAG binder: 37*; NadD inh: 10; core dimer inh: 5; ABHD5-PLIN5 inh: 14; rCAG bind conf: 25; dCAG dye counter: 7.4*

Results for CCCc1nc2ccc(Cl)cn2c1Cc1ccccc1OC ?
rCAG binder: 5; NadD inh: 1; ABHD5-PLIN5 inh: -11

Results for COC(=O)C1CN(CCc2ccccc2)CCS(=O)(=O)N1Cc1ccc(OC)cc1 (configuration not stated) ?
rCAG binder: 6

Compound activity from PubChem.
